In assay [1] the test system is MDA-MB-231. Kind of assay: Inhibition of human breast cancer cell line MDA-MB-231 growth. The format is functional, cell-based.
Assay [2] concerns PC-3. As to the kind of experiment: Inhibition of human prostate cancer cell line PC-3 growth. The format is functional, cell-based.
For assay [3], the target named is Nucleic Acid. As to the kind of experiment: ability to interact with DNA was assessed by a DNA/ethidium bromide dye displacement assay, expressed as DC50 for polydAdT. Format: nucleic-acid assay. In outline: (§1)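 Ethidium displacement run by an adapted literature method: 2.5 µM polydAdT with 1.5 µM ethidium bromide in 3.75 mM Tris/NaCl, pH 8.0. Compound added to the DNA–dye complex; DC50 reported.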

Assay [4] deals with SK-OV-3. As to the kind of experiment: Compound was evaluated for cytotoxic activity against human ovarian cancer cell line SK-OV-3. Format: functional, cell-based. In outline:
(§2)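 SK-OV-3, Mes-SA and multidrug-resistant Mes-SA/Dx5 cultured in McCoy's 5A with 1 mM aminoguanidine, penicillin/streptomycin and 10% FBS.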

Assay [5] deals with PC-3. As to the kind of experiment: Compound was evaluated for cytotoxic activity against human prostate cancer cell line PC-3. The format is functional, cell-based.
In assay [6] the test system is A-375. Kind of assay: Compound was evaluated for cytotoxic activity against human melanoma cell line A375. The format is functional, cell-based. In outline: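 A375 melanoma medium contained 1 mM aminoguanidine, penicillin/streptomycin, 10% FBS, 1 mM sodium pyruvate and 2 mM L-glutamine.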
The test system of assay [7] is MDA-MB-231. Kind of assay: Compound was evaluated for cytotoxic activity against human breast cancer cell line MDA-MB-231. Format: functional, cell-based. Summed up: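 MDA-MB-231 grown in medium with 1 mM aminoguanidine, 50 U/mL penicillin, 50 µg/mL streptomycin, 10% FBS and 2 mM L-glutamine. Drug added 24 h after plating, cells grown a further 72 h. Cell number by MTS; IC50 (µM), some values as mean ± error (n).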

In assay [8] the test system is T47D. Kind of assay: Compound was evaluated for cytotoxic activity against the following human cancer cell Breast cancer cell line T47 D. Format: functional, cell-based. In outline: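 T47.D in RPMI 1640 with 1 mM aminoguanidine, penicillin/streptomycin, 10% FBS, 1 mM sodium pyruvate, 2 mM L-glutamine and 0.4% insulin.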
The subject of assay [9] is SK-MEL-5. As to the kind of experiment: Compound was evaluated for cytotoxic activity against human melanoma cell line SK-Mel-5. Format: functional, cell-based. In outline:
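SK-Mel-5 maintained in EMEM supplemented with 1 mM aminoguanidine, 50 U/mL penicillin, 50 µg/mL streptomycin and 10% FBS.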

Assay [10] has as its system Mes-SA/Dx5 (Homo sapiens). Kind of assay: Compound was evaluated for cytotoxic activity against the following human cancer cell MDR Uterine cancer cell line Mes-SA/Dx5.
Assay [11] deals with MES-SA. Kind of assay: Compound was evaluated for cytotoxic activity against the following human cancer cell Uterine cancer cell line Mes-SA. Format: functional, cell-based. Summed up:
as §2

Assay [12] has as its target Nucleic Acid. Kind of assay: Ability to interact with DNA was assessed by a DNA/ethidium bromide dye displacement assay, expressed as DC50 for polydAdT. The format is nucleic-acid assay. In outline:
as §1

Some results are limits rather than exact numbers.

As to `c1cc(CNCc2cccc3ccccc23)cc(CNCc2cccc3ccccc23)c1`, the values for the 50% inhibitory concentration (IC50) in [1] and in [2] were 19 µM and 20 µM, respectively.
For `Clc1ccc(CNCCCCNCc2ccc(Cl)c(Cl)c2)cc1Cl`, the figures for the half-maximal inhibitory concentration (IC50) in [1] and in [2] were 65 µM and 20 µM, respectively.
Regarding `COc1ccc(CNCCCCNCc2ccc(OC)cc2)cc1`, the results for the IC50 in [1] and in assay [2] were 21 µM and 6 µM, respectively.
In the case of `c1ccc(-c2ccc(CNCCCNCc3ccc(-c4ccccc4)cc3)cc2)cc1`, the IC50 in assay [1] amounted to 2 µM; in assay [2] it was 0.8 µM.
In the case of `O=[N+]([O-])c1ccccc1CNCCCCNCc1ccccc1[N+](=O)[O-]`, the results for the concentration for half-maximal inhibition (IC50) in [1] and in assay [2] were 62 µM and 23 µM, respectively.
In [3], `Cn1cc(NC(=O)c2cc(NC(=O)c3cc(NC=O)cn3C)cn2C)cc1C(=O)NCCC(=N)N` [STALLIMYCIN] had a DC50 of 44 µM.
Take `N#Cc1ccc(CNCCCCNCc2ccc(C#N)cc2)cc1`: the IC50 in [1] turned out to be 84 µM; in [2] it was 22 µM.
On the same counts, the results for `Nc1cccc(CNCCCCNCc2cccc(N)c2)c1` are over 300 µM and over 300 µM.
Take `NCCCCNCc1ccccc1`: the IC50 in assay [1] was over 300 µM; in assay [2] it was 211 µM.
Consider `c1ccc(-c2ccc(CNCCCCNCc3ccc(-c4ccccc4)cc3)cc2)cc1`, for which the concentration for half-maximal inhibition (IC50) in [4] amounted to 0.74 µM; in [5], 0.77 µM; in assay [6], 0.59 µM; in assay [7] it was 1.92 µM.
`c1ccc2c(c1)Cc1cc(CNCCCCNCc3ccc4c(c3)Cc3ccccc3-4)ccc1-2`: the IC50 is 6.6 µM in [1] and 1.85 µM in assay [2].
`c1ccc2c(CNCCCNCc3cccc4ccccc34)cccc2c1`: the 50% inhibitory concentration (IC50) is 5.1 µM in assay [1] and 4.3 µM in assay [2].
Regarding `Nc1ccccc1CNCCCCNCc1ccccc1N`, the half-inhibitory concentration (IC50) in [1] was 146 µM; in assay [2] it was 98 µM.
For the compound `c1ccc2c(CNCCCCNCc3c[nH]c4ccccc34)c[nH]c2c1`, the half-maximal inhibitory concentration (IC50) in assay [1] stood at 77 µM; in assay [2], 51 µM.
The corresponding values for `O=[N+]([O-])c1cccc(CNCCCCNCc2cccc([N+](=O)[O-])c2)c1` are 18 µM and 9 µM.
For `[N-]=[N+]=Nc1cccc(CNCCCCNCc2cccc(N=[N+]=[N-])c2)c1`, the IC50 in [1] is 19 µM; in assay [2], 15 µM.
The corresponding values for `COc1ccc(CNCCCCNCc2ccc(OC)c3ccccc23)c2ccccc12` are 2.8 µM and 3.2 µM.
The corresponding values for `N#Cc1cccc(CNCCCCNCc2cccc(C#N)c2)c1` are 42 µM and 10 µM.
Take `c1ccc(N(c2ccccc2)c2ccc(CNCCCCNCc3ccc(N(c4ccccc4)c4ccccc4)cc3)cc2)cc1`: the half-inhibitory concentration (IC50) came to 0.65 µM in assay [8]; 0.94 µM in assay [9]; 0.68 µM in [4]; 0.6 µM in assay [5]; 0.61 µM in assay [10]; 0.4 µM in [6]. The IC50 came out at 0.64 µM in [11] and 0.62 µM in [7]. Moreover, the DC50 in assay [3] came out at 9.4 µM.
With `COc1cc(CNCCCCNCc2cc(OC)c(OC)c(OC)c2)cc(OC)c1OC`, the IC50 in assay [1] and in [2] was 58 µM each time.
As to `c1ccc2c(CNCCCCCNCc3cccc4ccccc34)cccc2c1`, the concentration for half-maximal inhibition (IC50) came to 8.3 µM in assay [1] and 6.5 µM in assay [2].
Consider `NCCCCNCc1cccc2ccccc12`, for which the IC50 is over 300 µM in assay [1] and 211 µM in assay [2].
As for `O=[N+]([O-])c1ccc(CNCCCCNCc2ccc([N+](=O)[O-])cc2)cc1`, the half-maximal inhibitory concentration (IC50) was found to be 205 µM in assay [1] and 143 µM in assay [2].
As for `c1cc2c(cc1CNCCCCNCc1ccc3c(c1)OCO3)OCO2`, the half-inhibitory concentration (IC50) in assay [1] came to 70 µM; in assay [2] it was 56 µM.
`c1ccc2c(CNCCCCNCc3cccc4ccccc34)cccc2c1`: the IC50 in assay [8] was determined as 6.5 µM; in assay [9], 4.6 µM; in assay [4] it was 8.5 µM; in [5] it was 10 µM; in assay [10], 7.2 µM; in assay [6], 5.4 µM. Also, the results for the IC50 in [11] and in assay [7] were 10.1 µM and 9.1 µM, respectively. This compound registered a DC50 in assay [12] of 8.7 µM.
`c1ccc2c(CNCCCCNCc3c4ccccc4cc4ccccc34)c3ccccc3cc2c1`: the results for the half-maximal inhibitory concentration (IC50) in assay [1] and in assay [2] were 3.5 µM and 2.7 µM, respectively.
For `CC(CCC(C)NCc1cccc2ccccc12)NCc1cccc2ccccc12` (stereo not given), the IC50 in assay [1] was found to be 5 µM; in assay [2] it was 7 µM.
Turning to `CN(C)c1ccc(CNCCCCNCc2ccc(N(C)C)cc2)cc1`, the IC50 in assay [1] amounted to 197 µM; in assay [2], 56 µM.
On the same counts, the results for `c1ccc2c(CNCc3ccc(CNCc4cccc5ccccc45)cc3)cccc2c1` are 7 µM and 14 µM.
Regarding `NCCCCNCc1ccc([N+](=O)[O-])cc1`, the IC50 in [1] was 201 µM; in assay [2], 50 µM.
In the case of `O=C1c2cccc3cccc(c23)C(=O)N1CCNCCCNCCN1C(=O)c2cccc3cccc(c23)C1=O` [ELINAFIDE], the figures for the IC50 in assay [1] and in [2] were 0.06 µM and 0.07 µM, respectively.
On the same counts, the results for `c1ccc2cc(CNCCCCNCc3ccc4ccccc4c3)ccc2c1` are 2.1 µM and 2.5 µM.
As to `c1ccc2c(CCNCCCCNCCc3cccc4ccccc34)cccc2c1`, the half-inhibitory concentration (IC50) in assay [1] stood at 25 µM; in [2], 37 µM.
The corresponding values for `c1ccc2c(CNCCCCNCc3ccnc4ccccc34)ccnc2c1` are 9.4 µM and 8.4 µM.
For the compound `c1ccc(-c2ccc(CNCCCCCNCc3ccc(-c4ccccc4)cc3)cc2)cc1`, the concentration for half-maximal inhibition (IC50) was 1.3 µM in assay [1] and 0.48 µM in assay [2].

Values taken from ChEMBL document CHEMBL1135298, “Induction of apoptosis by aryl-substituted diamines: role of aromatic group substituents and distance between nitrogens” (Bioorg Med Chem Lett, 2002).
